Published values pooled from the literature.
Protocols differ between the studies behind these lines.
Target: Serine/threonine-protein kinase pim-2 (PIM2, Homo sapiens, UniProt Q9P1W9)

`COc1cc(Nc2c(C#N)cnc3cc(OCCCN4CCN(C)CC4)c(OC)cc23)c(Cl)cc1Cl` has a remaining signal of 111% (cell-free assay; 0.5 µM).
`CN1CC(Oc2cnc(C#N)cc2-c2ccn3nc(NC(=O)C4CC4)cc3c2)C1` has an inhibition of 4% (enzyme activity, inhibitor; 1 µM).
`C[C@@H]1CN(c2cc(-c3n[nH]c4ccc(OC5(C)CC5)cc34)ncn2)C[C@H](C)O1` has a remaining binding of 88% (cell-free assay, competition with immobilised ligand; 0.1 µM).
The remaining activity of `CC(C)(C)C(=O)c1sc(NC2CCCCC2)nc1N` is reported as 109% (enzyme activity, inhibitor; 10 µM).
`Cn1nc(C(F)(F)F)cc1-c1cnc(N2CCc3cc(S(=O)(=O)Nc4c(F)cc(Cl)cc4F)cc(N4CCCC4=O)c32)nc1` has a remaining binding of 100% (cell-free assay, competition with immobilised ligand; 1 µM).
With `CC(C)(C)c1nc(-c2cccc(NS(=O)(=O)c3c(F)cccc3F)c2F)c(-c2ccnc(N)n2)s1` the remaining activity was 77% (enzyme activity, inhibitor, radiometric; 1 µM).
For `CC/C(=N\NC(=O)NCc1cccc(O)c1)c1ccc(O)c(C)c1O`, the inhibition was -5% (enzyme activity, inhibitor; 0.1 µM).
`COc1ccc2c(c1)O[C@@H](c1ccc(OC)c(OC)c1)C[C@H]2NC(=O)C1(c2ccc3c(c2)OC(F)(F)O3)CC1` has a remaining binding of 100% (cell-free assay, competition with immobilised ligand; 1 µM).
With `C#Cc1cccc(Nc2ncnc3cc(OCCOC)c(OCCOC)cc23)c1` the remaining signal was 97.9% (cell-free assay; 0.5 µM).
With `C=CC(=O)Nc1cc(Nc2nccc(Nc3cc(Cl)c(F)cc3C(C)(C)O)n2)c(OC)cc1N1CC[C@@H](N(C)C)C1` the inhibition was 16% (enzyme activity, inhibitor; 1 µM).
`CCN(CC)c1ccc(C2=NNC(=O)CC2C)cc1[N+](=O)[O-]` (stereo not shown) has a remaining activity of 108% (enzyme activity, inhibitor; 10 µM).
`O=C(CSc1nc2nccnc2c(=O)n1CCc1ccccc1)Nc1nccs1` has an inhibition of -5% (enzyme activity, inhibitor; 10 µM).
The remaining binding of `N#Cc1ccc(Nc2ccc3[nH]c(=O)[nH]c3c2)c(Cl)c1` is reported as 83% (cell-free assay, competition with immobilised ligand; 1 µM).
With `Cc1ccc(Nc2nccc(N(C)c3ccc4c(C)n(C)nc4c3)n2)cc1S(N)(=O)=O` the remaining activity was 101% (enzyme activity, inhibitor; 0.5 µM).
For `Cn1c(=O)n(-c2ccc(C(C)(C)C#N)cc2)c2c3cc(-c4cnc5ccccc5c4)ccc3ncc21`, the remaining activity was 94% (enzyme activity, inhibitor; 10 µM).
The inhibition of `COc1cc2ncnc(Nc3ccc(Oc4ccccc4)c(C)c3C)c2cc1OC` is reported as -2% (enzyme activity, inhibitor; 1 µM).
The activity vs control of `FC(F)(F)Oc1cccc(-c2cnc3ccc(-c4ccncc4)nn23)c1` is reported as 83% (enzyme activity, inhibitor, radiometric; 5 µM).
For `Cc1ccc(C(=O)NCc2ccsc2)cc1C#Cc1cn(C(C)C)c2ncnc(N)c12`, the activity vs control was 92% (enzyme activity, inhibitor; 1 µM).
`O=C1NC(=O)c2cc(Nc3ccc(F)cc3)c(Nc3ccc(F)cc3)cc21` gave a remaining signal of 98.6% (cell-free assay; 0.5 µM).
The remaining activity of `O=C(Nc1cnn(-c2csc(C(=O)NC3COC3)c2)c1)Nc1c(F)cccc1Cl` is reported as 129% (enzyme activity, inhibitor; 5 µM).
For `COc1cc(Nc2cnc(C#N)c(O[C@H](C)CN(C)C)n2)ncc1-c1cnn(C)c1`, the remaining activity was 98% (enzyme activity, inhibitor, radiometric; 1 µM).
`Cc1nc(N2CC[C@@H](O)C2)ncc1-c1cc(C(F)(F)F)cc2[nH]ncc12` gave a remaining binding of 89% (binding, competition with immobilised ligand; 1 µM).
With `Nc1nc(NC2CCCCC2)sc1C(=O)c1ccccc1` the remaining activity was 94% (enzyme activity, inhibitor; 10 µM).
`CNc1cccc2cc(C(=O)Nc3ccc(C(=O)O)cc3)c(=O)[nH]c12` has an inhibition of 13% (enzyme activity, inhibitor; 10 µM).
For `CNC(=O)c1cc(Oc2ccc(NC(=O)Nc3ccc(Cl)c(C(F)(F)F)c3)cc2)ccn1`, the inhibition was 9% (enzyme activity, inhibitor; 10 µM).
`O=C1CCc2cc(Nc3cc(OC4CCOCC4)c([N+](=O)[O-])cc3Cl)ccc2N1` has a remaining binding of 84% (cell-free assay, competition with immobilised ligand; 1 µM).
The remaining signal of `Nc1ncnc2occ(-c3ccc(NC(=O)Nc4cc(C(F)(F)F)ccc4F)cc3)c12` is reported as 100% (cell-free assay, inhibitor; 20 µM).
The remaining binding of `CS(=O)(=O)N1CCCC(NC(=O)[C@H](CCC2CCCCC2)NC(=O)c2ccc(CNc3ncnc4c3nnn4-c3ccccc3)cc2)C1` (stereo partly shown) is reported as 88% (cell-free assay, competition with immobilised ligand; 0.1 µM).
The remaining activity of `CC(C)(O)[C@H]1CC[C@H](Nc2ccc3ncc(-c4cccc(C(F)(F)F)c4)n3n2)CC1` is reported as 29.8% (enzyme activity, inhibitor; 1 µM).
For `Cc1nccc(COC(=O)N2C[C@@H]3[C@@H](CNC(=O)c4ccc5[nH]nnc5c4)[C@@H]3C2)n1`, the remaining binding was 0% (cell-free assay, competition with immobilised ligand; 1 µM).
`Cc1ccc(NC(=O)c2ccc(C)c(C(F)(F)F)c2)cc1C#Cc1nn(C2CCC(O)CC2)c2ncnc(N)c12` (stereo not shown) gave a remaining signal of 112% (cell-free assay; 10 µM).
